Measurements: PMC8444931 (Clinical and Translational Science, 2021)
pIC50, pKi: −log10 of the molar value.

Assays:
[1] = system: cytokine‐induced STAT6 phosphorylation; test: cytokine‐induced STAT6 phosphorylation in bronchial epithelial cell lines; format: cell-based; details: data on file, Theravance Biopharma
[2] = phase I part B plasma pharmacokinetics; format: in vivo, human; details: for DN AUCtau / DN Cmax,ss: dose normalized; for DN AUCtau / DN Cmax,ss / Ctrough,ss: geometric mean (geometric CV%); for AUC / Cmax / Tmax: human, inhaled; for AUC / Cmax / Tmax / Ctrough,ss: plasma
Summary of the method: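 Healthy adults got nebulized 1, 3 or 10 mg once daily for 7 days. Serial blood was drawn through 24 h after the day-1 dose and from predose through 48 h after the day-7 dose; troughs were drawn predose on days 3–6. Day-7 parameters, including dose-normalized values, were given as geometric mean (geometric CV%). Accumulation ratios were AUCtau/day-1 AUC0-24 and Cmax,ss/day-1 Cmax.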

[3] = human plasma protein binding; format: in vitro ADME
[4] = phase I part A plasma pharmacokinetics; format: in vivo, human; details: for Tmax / AUC(0-t) / Cmax / Vd/F: human, plasma, inhaled or intranasal
Summary of the method: (§1)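 Healthy adults got a single nebulized dose (1, 3 or 10 mg). Blood and urine were sampled predose and over 72 h postdose. Plasma and urine PK parameters were estimated per participant and summarized as geometric mean (CV%). Urinary excretion was expressed as cumulative percentage of administered dose.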

[5] = phase I part A urine pharmacokinetics; format: in vivo, human; details: geometric mean (CV%)
Summary of the method: as §1

phase I part A = format: in vivo, human; details: for TEAE Cough / TEAE Dizziness / TEAE Headache / TEAE related to nezulcitinib / Total participants with TEAEs: part A
Summary of the method: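 Healthy adults aged 18–50 (BMI 18–32 kg/m^2, FEV1 ≥80% predicted) in a double-blind, randomized, placebo-controlled single ascending dose study. Three cohorts of 8 (6 active, 2 placebo) got one nebulized dose of 1, 3 or 10 mg or placebo; a sentinel pair was dosed ≥24 h first. TEAEs were coded by MedDRA, with follow-up 1 week (±2 days) post-dose.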

[6] = metabolism in dog lung S9 fractions; format: in vitro ADME; details: dog lung S9 fortified with 3'‐phosphate‐5'‐phosphosulfate; data on file
JAK = test: cell‐based assays of JAK inhibition; details: Homo sapiens, Epithelial cell, read-out: most potent half‐maximal JAK inhibition (IC50) in a cell‐based assay
JAK1 = JAK1 (Homo sapiens, UniProt P23458); test: biochemical
JAK1, sequence (P23458 875-1153 limits assumed): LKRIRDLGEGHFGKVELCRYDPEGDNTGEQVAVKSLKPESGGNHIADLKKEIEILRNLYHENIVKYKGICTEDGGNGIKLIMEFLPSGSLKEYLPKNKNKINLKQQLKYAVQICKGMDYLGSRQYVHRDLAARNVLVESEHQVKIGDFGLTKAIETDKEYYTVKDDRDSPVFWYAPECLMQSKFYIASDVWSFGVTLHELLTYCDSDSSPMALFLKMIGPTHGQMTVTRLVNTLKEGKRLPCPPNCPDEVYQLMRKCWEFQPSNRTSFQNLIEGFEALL

[7] = metabolite identification in human hepatocytes; format: in vitro ADME
Tyk2 = biological target: T1, Tyk2 (Homo sapiens, UniProt P29597); test: biochemical
T1 sequence (P29597 897-1176 limits assumed): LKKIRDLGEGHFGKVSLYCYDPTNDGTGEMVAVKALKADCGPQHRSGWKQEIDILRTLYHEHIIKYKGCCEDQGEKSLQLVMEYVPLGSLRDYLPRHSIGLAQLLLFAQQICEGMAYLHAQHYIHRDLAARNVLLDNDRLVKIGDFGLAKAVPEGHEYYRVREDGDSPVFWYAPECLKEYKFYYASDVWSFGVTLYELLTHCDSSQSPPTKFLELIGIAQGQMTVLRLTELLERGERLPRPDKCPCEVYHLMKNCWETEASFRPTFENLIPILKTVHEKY

[8] = format: physicochemical; details: PARI eFlow nebulizer, dose range 0.1–10 mg
phase I part B = format: in vivo, human
Summary of the method: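 Double-blind, randomized, placebo-controlled multiple ascending dose study in healthy adults aged 18–50 (FEV1 ≥80% predicted). Three cohorts of 10 (8 active, 2 placebo) got nebulized 1, 3 or 10 mg or placebo once daily for 7 days, staying in residence through day 9. Monitoring covered exams, vital signs, 12-lead ECGs, spirometry, clinical labs and MedDRA-coded TEAEs; follow-up came 1 week (±2 days) after the last dose.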

elimination in the rat = format: in vivo; details: preclinical data
[9] = metabolite identification in dog hepatocytes; format: in vitro ADME
[10] = metabolism in human lung S9; format: in vitro ADME; details: data on file
JAK2 = JAK2 (Homo sapiens, UniProt O60674); test: biochemical
JAK2, sequence (O60674 849-1124 limits assumed): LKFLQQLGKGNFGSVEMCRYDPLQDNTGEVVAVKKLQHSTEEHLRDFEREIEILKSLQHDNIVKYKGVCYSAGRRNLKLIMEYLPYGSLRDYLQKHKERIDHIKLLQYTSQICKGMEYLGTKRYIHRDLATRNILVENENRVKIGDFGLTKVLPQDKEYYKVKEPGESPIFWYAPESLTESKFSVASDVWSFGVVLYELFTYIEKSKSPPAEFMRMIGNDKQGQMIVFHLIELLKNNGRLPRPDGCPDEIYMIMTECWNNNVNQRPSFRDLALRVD

[11] = metabolism in rat lung S9; format: in vitro ADME; details: data on file
[12] = metabolite identification in rat hepatocytes; format: in vitro ADME
COVID‐19 [13] = details: in combination with remdesivir, patients with COVID‐19; cited from earlier work
COVID‐19 [14] = details: phase III RUXCOVID study; cited from earlier work
[15] = all nezulcitinib doses, Total (n = 18)
[16] = single inhaled dose 1 mg (n = 6)
[17] = single inhaled dose 3 mg (n = 6)
[18] = single inhaled dose 10 mg (n = 6)
[19] = one participant, 10 mg, part B, by day 9, deemed not related to study drug
[20] = part B, 1 mg once daily for 7 days (n = 8)
[21] = part B, 3 mg once daily for 7 days (n = 8)
[22] = part B, 10 mg once daily for 7 days (n = 8)
[23] = part B, all nezulcitinib doses, Total (n = 24)

In the case of `CCc1cc(O)ccc1-c1ccc2c(-c3nc4c([nH]3)CN(C(C)C)[C@H](C(=O)N3CC(N(C)C)C3)C4)n[nH]c2c1` [Nezulcitinib], the “inhibition of cytokine‐induced STAT6 phosphorylation” value [1] was “inhibits”, the “DN AUCtau” value ([2]; part B day 7, 1 mg once daily) was 21.0 (25.7) ng•h/ml/mg and the “DN Cmax,ss” value ([2]; part B day 7, 1 mg once daily) was 5.6 (24.1) ng/ml/mg. For the same molecule, the “DN AUCtau” value ([2]; part B day 7, 3 mg once daily) was 17.2 (32.5) ng•h/ml/mg, the “DN Cmax,ss” value ([2]; part B day 7, 3 mg once daily) was 5.9 (42.6) ng/ml/mg and the “DN AUCtau” value ([2]; part B day 7, 10 mg once daily) was 17.8 (65.0) ng•h/ml/mg. The “DN Cmax,ss” value ([2]; part B day 7, 10 mg once daily) was 5.0 (46.4) ng/ml/mg, the AUC ([2]; 1 mg) was 21 ng·h/mL and the Cmax ([2]; 1 mg) was 5.6 ng/mL. It also gave a Tmax ([2]; 1 mg) of 1 h, an AUC ([2]; 3 mg) of 51.6 ng·h/mL and a Cmax ([2]; 3 mg) of 17.6 ng/mL. It also gave a Tmax ([2]; 3 mg) of 1 h, an AUC ([2]; 10 mg) of 178 ng·h/mL and a Cmax ([2]; 10 mg) of 49.6 ng/mL. For the same molecule, the Tmax ([2]; 10 mg) was 1 h, the “dose proportionality of plasma exposures (Cmax and AUC0–t)” value ([2]; part B, 7 days of once‐daily dosing 1, 3, 10 mg) was “increased proportionally” and the “time to steady‐state plasma concentrations” value ([2]; part B, once‐daily dosing, from daily plasma trough concentrations) was at most 4 days. The “Ctrough,ss” value ([2]; part B day 7, 1 mg once daily) was 0.2 (29.5) ng/ml, the “Ctrough,ss” value ([2]; part B day 7, 3 mg once daily) was 0.3 (39.0) ng/ml and the “Ctrough,ss” value ([2]; part B day 7, 10 mg once daily) was 1.1 (83.6) ng/ml. It also gave a fraction unbound [3] of 0.019, a Tmax [4] of about 1 h and an AUC(0-t) ([4]; 1 mg) of 18.7 ng·h/mL. The Cmax ([4]; 1 mg) was 5.5 ng/mL, the Vd/F ([4]; 1 mg) was 1390 L and the AUC(0-t) ([4]; 3 mg) was 45.2 ng·h/mL. It also gave a Cmax ([4]; 3 mg) of 13.8 ng/mL, a Tmax ([4]; 3 mg) of 1 h and a Vd/F ([4]; 3 mg) of 2300 L. The AUC(0-t) ([4]; 10 mg) was 157 ng·h/mL, the Cmax ([4]; 10 mg) was 47.3 ng/mL and the Tmax ([4]; 10 mg) was 1 h. The Vd/F ([4]; 10 mg) was 2200 L, the “dose proportionality of plasma exposures (Cmax and AUC0‐t)” value ([4]; part A, single dose 1, 3, 10 mg) was “increased proportionally” and the “Cum%Dose (cumulative percentage of administered dose excreted)” value ([5]; single inhaled dose 1 mg) was 0.97 (38.3) %. For the same molecule, the “Cum%Dose (cumulative percentage of administered dose excreted)” value ([5]; single inhaled dose 3 mg) was 0.72 (17.5) %, the “Cum%Dose (cumulative percentage of administered dose excreted)” value ([5]; single inhaled dose 10 mg) was 0.84 (41.6) % and the “TEAE Cough” value (phase I part A; [15]) was 2 (11) n (%). For the same molecule, the “TEAE Dizziness” value (phase I part A; [15]) was 2 (11) n (%), the “TEAE Headache” value (phase I part A; [15]) was 1 (6) n (%) and the “TEAE related to nezulcitinib” value (phase I part A; [15]) was 0 n (%). For the same molecule, the “Total participants with TEAEs” value (phase I part A; [15]) was 6 (33) n (%), the “TEAE Cough” value (phase I part A; [16]) was 1 (17) n (%) and the “TEAE Dizziness” value (phase I part A; [16]) was 1 (17) n (%). For the same molecule, the “TEAE Headache” value (phase I part A; [16]) was 1 (17) n (%), the “TEAE related to nezulcitinib” value (phase I part A; [16]) was 0 n (%) and the “Total participants with TEAEs” value (phase I part A; [16]) was 4 (67) n (%). For the same molecule, the “TEAE Cough” value (phase I part A; [17]) was 0 n (%), the “TEAE Dizziness” value (phase I part A; [17]) was 0 n (%) and the “TEAE Headache” value (phase I part A; [17]) was 0 n (%). For the same molecule, the “TEAE related to nezulcitinib” value (phase I part A; [17]) was 0 n (%), the “Total participants with TEAEs” value (phase I part A; [17]) was 0 n (%) and the “TEAE Cough” value (phase I part A; [18]) was 1 (17) n (%). For the same molecule, the “TEAE Dizziness” value (phase I part A; [18]) was 1 (17) n (%), the “TEAE Headache” value (phase I part A; [18]) was 0 n (%) and the “TEAE related to nezulcitinib” value (phase I part A; [18]) was 0 n (%). The “Total participants with TEAEs” value (phase I part A; [18]) was 2 (33) n (%), the tolerability (phase I part A; single inhaled dose, healthy participants) was “generally well‐tolerated” and the “metabolic stability in lung S9” value [6] was “extensive conversion to the sulfation product”. The pIC50 (JAK) was 7.90, the pKi (JAK1) was 10.30 and the primary metabolite [7] was “an oxidation, methylation, and glucuronidation product”. For the same molecule, the pKi (Tyk2) was 9.20, the “emitted fine particle dose, of the nominal dose” value [8] was 40% and the “alanine aminotransferase (ALT) elevation” value (phase I part B; [19]) was 3.8 × ULN. For the same molecule, the “aspartate aminotransferase (AST) elevation” value (phase I part B; [19]) was “approximately 2.8 × ULN”, the “Moderate or severe TEAEs” value (phase I part B; [20]) was 0 n (%) and the “TEAE Cough” value (phase I part B; [20]) was 0 n (%). The “TEAE Dizziness” value (phase I part B; [20]) was 1 (13) n (%), the “TEAE Headache” value (phase I part B; [20]) was 1 (13) n (%) and the “TEAE Lethargy” value (phase I part B; [20]) was 1 (13) n (%). The “TEAE Medical device site reaction” value (phase I part B; [20]) was 0 n (%), the “TEAE related to nezulcitinib” value (phase I part B; [20]) was 0 n (%) and the “Total participants with TEAEs” value (phase I part B; [20]) was 4 (50) n (%). For the same molecule, the “Moderate or severe TEAEs” value (phase I part B; [21]) was 0 n (%), the “TEAE Cough” value (phase I part B; [21]) was 2 (25) n (%) and the “TEAE Dizziness” value (phase I part B; [21]) was 1 (13) n (%). For the same molecule, the “TEAE Headache” value (phase I part B; [21]) was 3 (38) n (%), the “TEAE Lethargy” value (phase I part B; [21]) was 0 n (%) and the “TEAE Medical device site reaction” value (phase I part B; [21]) was 0 n (%). For the same molecule, the “TEAE related to nezulcitinib” value (phase I part B; [21]) was 0 n (%), the “Total participants with TEAEs” value (phase I part B; [21]) was 3 (38) n (%) and the “Moderate or severe TEAEs” value (phase I part B; [22]) was 2 (25) n (%). The “TEAE Cough” value (phase I part B; [22]) was 3 (38) n (%), the “TEAE Dizziness” value (phase I part B; [22]) was 1 (13) n (%) and the “TEAE Headache” value (phase I part B; [22]) was 0 n (%). For the same molecule, the “TEAE Lethargy” value (phase I part B; [22]) was 0 n (%), the “TEAE Medical device site reaction” value (phase I part B; [22]) was 1 (13) n (%) and the “TEAE related to nezulcitinib” value (phase I part B; [22]) was 1 (13) n (%). The “Total participants with TEAEs” value (phase I part B; [22]) was 6 (75) n (%), the “TEAE Cough” value (phase I part B; [23]) was 5 (21) n (%) and the “TEAE Dizziness” value (phase I part B; [23]) was 3 (13) n (%). The “TEAE Headache” value (phase I part B; [23]) was 4 (17) n (%), the “TEAE Lethargy” value (phase I part B; [23]) was 1 (4) n (%) and the “TEAE Medical device site reaction” value (phase I part B; [23]) was 1 (4) n (%). The “TEAE related to nezulcitinib” value (phase I part B; [23]) was 1 (4) n (%), the “Total participants with TEAEs” value (phase I part B; [23]) was 13 (54) n (%) and the “changes from baseline in vital sign and ECG assessments” value (phase I part B; parts A and B) was “No clinically significant changes”. For the same molecule, the “severe or serious AEs” value (phase I part B; parts A and B) was “No severe or serious AEs”, the tolerability (phase I part B; single daily doses up to 10 mg for 7 days, healthy participants) was “generally well‐tolerated” and the “amount eliminated in the urine and bile as unchanged compound” value (elimination in the rat) was “minor amount”. For the same molecule, the primary metabolite [9] was “sulfation product”, the “metabolic stability in lung S9” value [10] was “relatively stable” and the pKi (JAK2) was 10.60. For the same molecule, the “metabolic stability in lung S9” value [11] was “relatively stable” and the primary metabolite [12] was “sulfation product”.
For `CCS(=O)(=O)N1CC(CC#N)(n2cc(-c3ncnc4[nH]ccc34)cn2)C1` [baricitinib], the recovery time (COVID‐19 [13]) is listed as “significantly shortened recovery time”.
For `N#CC[C@H](C1CCCC1)n1cc(-c2ncnc3[nH]ccc23)cn1` [ruxolitinib], the primary end point (COVID‐19 [14]) is listed as “did not meet its primary end point”.
